This is an account of results in ChEMBL document CHEMBL1131024, “N-Arylalkyl pseudopeptide inhibitors of farnesyltransferase” (J Med Chem, 1998).

Test [1] has as its target Protein farnesyltransferase (Homo sapiens, UniProt P49354+P49356). Nature of the test: Inhibition of [3H]FPP incorporation into recombinant human Ha-Ras by Farnesyltransferase. The class given is protein-complex assay. Summed up: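 FTase, either purified from bovine brain or homogeneous human recombinant, transferred [³H]FPP onto recombinant Ha-Ras. Total protein was acid-precipitated and protein-bound FPP was counted by scintillation. IC50 is the concentration inhibiting 50% of [³H]FPP incorporation.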

Test [2] concerns the target Geranylgeranyl transferase type I (Bos taurus, UniProt P29702+Q5EAD5). Nature of the test: Inhibition of bovine Geranylgeranyl transferase type I. The test is classed as protein-complex assay.
The next test relates to NIH3T3. Nature of the test: Highest nontoxic concentration in NIH3T3 cells by MTT staining. The class given is functional, Mus musculus. Summed up:
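NIH 3T3 cells were exposed to compound for 48 h, and viability was read by MTT staining. The endpoint is the highest concentration the cells tolerated.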

Test [3] deals with Protein farnesyltransferase (Mus musculus, UniProt Q61239+Q8K2I1). Nature of the test: Inhibition of post-translational processing of v-Ras protein in NIH3T3 cells. The class given is functional, cell-based. Summed up: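 v-ras-transformed NIH 3T3 cells were incubated 24 h with compound or solvent control and labeled with [³⁵S]methionine over the final 20 h. Processed (farnesylated) Ras was resolved by SDS-PAGE. Lovastatin at 15 µM served as positive control.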

In test [4] the test system is Rat1. The test is described as follows: Inhibition of colony formation in Rat 1-v-ras-transformed cells in soft agar. The test is classed as functional. The method in brief: (§1)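 Rat1 cells transformed by v-ras or v-raf were grown in soft agar for about 2 weeks, fed twice weekly. MIC is the minimum concentration reducing colony size and number relative to vehicle-treated controls.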

Test [5] has as its system Rat1. The test is described as follows: Inhibition of colony formation in Rat 1-v-raf-transformed cells in soft agar. The class given is functional. Summed up:
as §1

The target in test [6] is T1, Protein farnesyltransferase (Bos taurus, UniProt P29702+P49355). Nature of the test: Inhibition of bovine brain Farnesyltransferase at 1 nM. Summed up:
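Bovine brain FTase at approximately 1 nM transferred [³H]FPP onto recombinant human Ha-Ras. Acid-precipitated protein-bound label was counted by scintillation. IC50 is the concentration giving 50% inhibition of incorporation.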

Test [7] has as its target T1, Protein farnesyltransferase. The test is described as follows: Inhibition of bovine brain Farnesyltransferase at 10 pM. The settings on record: in the assay text read “at approximately 1 nM” for “at 10 pM”.

Converted amounts (≈) assume the structure as drawn. A value given as a limit tells only on which side of the number the result lay.

A word on the IC50: it is the concentration needed to halve the response being measured. As for `CC[C@@H](C)[C@@H](CN(C)[C@@H](Cc1ccccc1)C(=O)N[C@@H](CCO)C(=O)O)NC[C@@H](N)CS`, in test [1], the IC50 is 1600 nM.
In the case of `CCC[C@@H](C(=O)N[C@@H](CCO)C(=O)O)N(C)C[C@@H](NC[C@@H](N)CS)[C@H](C)CC`, the IC50 came to 21 nM in test [1] and 43000 nM in test [2].
Turning to `CC[C@@H](C)[C@@H](CN[C@@H](Cc1ccccc1)C(=O)N[C@@H](CCSC)C(=O)O)NC[C@@H](N)CS`, the figures for the IC50 in test [1] and in test [2] were 4.8 nM and 5750 nM, respectively.
For the compound `CC[C@@H](C)[C@@H](CN(Cc1ccccc1)[C@@H](Cc1ccccc1)C(=O)N[C@@H](CCSC)C(=O)O)NC[C@@H](N)CS`, in test [1], the IC50 came out at 1400 nM.
On the same count and under the same terms, for `CC[C@@H](C)[C@@H](CN(C)[C@@H](Cc1ccccc1)C(=O)N[C@@H](CCSC)C(=O)O)NC[C@@H](N)CS` the value was 42 nM.
On to `CC[C@@H](C)[C@@H](CN(CC(=O)N[C@@H](CCSC)C(=O)O)Cc1ccccc1)NC[C@@H](N)CS`, for which the IC50 in test [1] came to 1.2 nM; in test [2] it was 450 nM.
For orientation: MIC means the lowest concentration that inhibits growth of the organism. Low readings indicate greater potency, high ones weaker potency. The compound `CC[C@@H](C)[C@@H](C(=O)N[C@H]1CCOC1=O)N(C)C[C@@H](NC[C@@H](N)CS)[C@H](C)CC` showed a CTE in the test on NIH3T3 of 500 µM. This compound also came in with an IC50 in test [3] of 25000 nM. In the test with Rat1 [4], this compound registered an MIC of 500 µM (≈ 208 µg/mL).
As to `CC[C@@H](C)[C@@H](CN(CC(=O)N[C@@H](CCO)C(=O)O)Cc1cccc2ccccc12)NC[C@@H](N)CS`, the IC50 in test [1] worked out at 0.123 nM; in test [2], 10 nM.
Turning to `CC[C@@H](C)[C@@H](CN(CC(=O)N[C@@H](CCSC)C(=O)OC)Cc1cccc2ccccc12)NC[C@@H](N)CS`, the values for the MIC against Rat1 [5] and in the test on Rat1 [4] were more than 5 µM and 2.5 µM (≈ 1.37 µg/mL), respectively. In addition, the CTE in the test on NIH3T3 turned out to be 5 µM. The same compound returned an IC50 in test [3] of 500 nM.
For the compound `CC[C@@H](C)[C@@H](CN[C@@H](Cc1ccccc1)C(=O)N[C@@H](CCO)C(=O)O)NC[C@@H](N)CS`, the figures for the IC50 in test [6] and in test [2] were 26 nM and 10000 nM, respectively.
`CCC[C@H](NC[C@@H](NC[C@@H](N)CS)[C@H](C)CC)C(=O)N[C@@H](CCO)C(=O)O`: the IC50 in test [7] came out at 27 nM; in test [2] it was 10000 nM.
For `CC[C@@H](C)[C@@H](CN(C)CC(=O)N[C@@H](CCO)C(=O)O)NC[C@@H](N)CS` the same measures were 83 nM and 10000 nM.
`CC[C@@H](C)[C@@H](CN(C)[C@H](C(=O)N[C@@H](CCSC)C(=O)O)[C@@H](C)CC)NC[C@@H](N)CS`: the IC50 came to 25 nM in test [1] and 4700 nM in test [2].
As to `CC[C@@H](C)[C@@H](CN[C@H](C(=O)N[C@@H](CCSC)C(=O)O)[C@@H](C)CC)NC[C@@H](N)CS`, in test [1], the IC50 was determined as 30 nM.
With `CC[C@@H](C)[C@H](NC[C@@H](NC[C@@H](N)CS)[C@H](C)CC)C(=O)N[C@H]1CCOC1=O`, the MIC was more than 1000 µM in the test with Rat1 [5] and 1000 µM (≈ 403 µg/mL) against Rat1 [4]. For the same compound, the CTE in the test with NIH3T3 was more than 1000 µM. The IC50 in test [3] worked out at 100000 nM.
As to `CC[C@@H](C)[C@@H](CN(CC(=O)N[C@@H](CCSC)C(=O)O)Cc1ccccc1)NCCCS`, the IC50 was found to be 2.2 nM in test [1] and 39000 nM in test [2].
As to `CC[C@H](C)[C@H](NC[C@@H](NC[C@@H](N)CS)[C@@H](C)CC)C(=O)N[C@@H](CCO)C(=O)O`, the 50% inhibitory concentration (IC50) in test [1] came out at 20 nM.
`CCC(C)[C@@H](CN(CC(=O)N[C@@H](CCSC)C(=O)OC)Cc1ccccc1)NC[C@@H](N)CS` (stereo partly specified): in the test with NIH3T3, the CTE amounted to 10 µM. For the same compound, the IC50 in test [3] was found to be 100 nM.
